Assay results: ChEMBL document CHEMBL1145172, “From the potent and selective mu opioid receptor agonist H-Dmt-d-Arg-Phe-Lys-NH(2) to the potent delta antagonist H-Dmt-Tic-Phe-Lys(Z)-OH” (J Med Chem, 2005)
Where a SMILES comes first, the peptide text is derived from it. [ ]: non-standard residue; d: D form. The star is where a group is joined. Dmt = Cc1cc(O)cc(C)c1C[C@H](N)C(=O)O; Tic = O=C(O)[C@@H]1Cc2ccccc2CN1; Cbz = O=C(OCc1ccccc1)*

How the values were obtained:
[1] = Inhibition constant against synaptosomal Delta Opioid Receptor
Summary of the method: (§1)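 Competitive binding on synaptosomal membranes from several separate preparations, run as independent duplicate assays with five to eight peptide doses each. Ki derived by the Cheng–Prusoff relation. Values reported as mean ± SE with n repetitions.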

[2] = Inhibition constant against synaptosomal Mu opioid receptor; summary of the method: as §1
Mu-type opioid receptor = Mu-type opioid receptor (Cavia porcellus, UniProt P97266); experiment: Agonist activity against mu opioid receptor of guinea pig ileum; assay type: functional, tissue-based
Mu-type opioid receptor, sequence (P97266 whole entry): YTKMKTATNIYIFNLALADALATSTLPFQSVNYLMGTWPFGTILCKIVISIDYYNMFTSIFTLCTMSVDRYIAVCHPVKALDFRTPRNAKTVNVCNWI
Summary of the method: (§2)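 Electrically stimulated isolated tissue: guinea pig ileum for μ and mouse vas deferens for δ. Agonist IC50 taken from dose–response curves. Values are mean ± SE from at least five fresh tissue samples.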

[3] = biological target: T1, Delta-type opioid receptor (Mus musculus, UniProt P32300); experiment: Agonistic activity against delta opioid receptor of mouse vas deferens assay; assay type: functional, tissue-based; summary of the method: as §2
T1 sequence (P32300 whole entry): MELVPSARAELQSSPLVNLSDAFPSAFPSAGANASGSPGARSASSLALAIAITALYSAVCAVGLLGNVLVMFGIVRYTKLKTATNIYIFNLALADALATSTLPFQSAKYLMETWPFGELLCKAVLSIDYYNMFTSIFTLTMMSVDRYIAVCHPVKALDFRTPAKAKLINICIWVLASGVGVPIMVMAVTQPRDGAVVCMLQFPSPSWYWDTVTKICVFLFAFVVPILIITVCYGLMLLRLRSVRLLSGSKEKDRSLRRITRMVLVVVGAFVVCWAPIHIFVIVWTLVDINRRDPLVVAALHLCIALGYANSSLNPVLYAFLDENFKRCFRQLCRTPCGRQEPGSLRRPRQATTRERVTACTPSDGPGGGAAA

[4] = biological target: T1, Delta-type opioid receptor; experiment: Antagonist activity in mouse vas deferens assay; assay type: functional, tissue-based; conditions: read-out: pA2 (converted)
Summary of the method: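 Electrically stimulated mouse vas deferens, with deltorphin C as the δ agonist. Antagonism expressed as pA2: the negative log of the molar antagonist concentration that doubles the agonist concentration needed to restore the original submaximal response.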

[5] = biological target: Opioid receptors; mu & delta (Homo sapiens) (UniProt P41143+P35372); experiment: Selectivity for synaptosomal Mu rather than Delta Opioid Receptors; assay type: protein assay
Opioid receptors; mu & delta (Homo sapiens), sequence (P35372 whole entry, looked up): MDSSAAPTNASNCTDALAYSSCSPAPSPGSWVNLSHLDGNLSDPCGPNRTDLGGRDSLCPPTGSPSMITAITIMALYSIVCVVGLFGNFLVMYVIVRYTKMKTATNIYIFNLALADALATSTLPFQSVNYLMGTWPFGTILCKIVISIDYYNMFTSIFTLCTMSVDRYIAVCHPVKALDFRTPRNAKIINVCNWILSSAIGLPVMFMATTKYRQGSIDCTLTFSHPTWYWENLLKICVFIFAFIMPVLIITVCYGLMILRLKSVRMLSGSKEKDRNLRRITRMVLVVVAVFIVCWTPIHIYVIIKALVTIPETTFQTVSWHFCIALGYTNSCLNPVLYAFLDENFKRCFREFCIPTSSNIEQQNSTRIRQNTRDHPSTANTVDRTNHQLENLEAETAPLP
Opioid receptors; mu & delta (Homo sapiens), sequence (P41143 whole entry, looked up): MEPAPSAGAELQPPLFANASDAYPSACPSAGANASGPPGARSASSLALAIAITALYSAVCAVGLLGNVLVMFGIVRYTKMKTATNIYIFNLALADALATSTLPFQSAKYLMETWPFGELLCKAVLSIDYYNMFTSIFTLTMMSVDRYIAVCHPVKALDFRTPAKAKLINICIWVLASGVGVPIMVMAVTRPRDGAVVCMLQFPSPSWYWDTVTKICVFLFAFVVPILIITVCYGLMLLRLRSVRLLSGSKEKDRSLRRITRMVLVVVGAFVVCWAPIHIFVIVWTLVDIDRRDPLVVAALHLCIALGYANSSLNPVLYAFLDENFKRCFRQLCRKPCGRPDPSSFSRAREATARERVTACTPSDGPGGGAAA

| Structure (SMILES) | Ki [1] | Ki [2] | IC50 (Mu-type opioid receptor) | IC50 [3] | Kb [4] | Selectivity [5] |
| --- | --- | --- | --- | --- | --- | --- |
| Cc1cc(O)cc(C)c1C[C@H](N)C(=O)N[C@H](CCC/N=C(/N)N[N+](=O)[O-])C(=O)N[C@@H](Cc1ccccc1)C(=O)N[C@@H](CCCCNC(=O)OCc1ccccc1)C(=O)O | 47.6 nM | 1.45 nM | 63 nM | 682 nM | – | – |
| Cc1cc(O)cc(C)c1C[C@H](N)C(=O)N1Cc2ccccc2C[C@H]1C(=O)N[C@@H](Cc1ccccc1)C(=O)N[C@@H](CCCCNC(=O)OCc1ccccc1)C(N)=O (H-[Dmt][Tic]FK(Cbz)-NH2) | 0.23 nM | 1.14 nM | 1890 nM | > 10000 nM | 3.8 nM | 5 |
| Cc1cc(O)cc(C)c1C[C@H](N)C(=O)N[C@H](CCCN=C(N)N[N+](=O)[O-])C(=O)N[C@@H](Cc1ccccc1)C(=O)N[C@@H](CCCCNC(=O)OCc1ccccc1)C(N)=O | 24.2 nM | 0.15 nM | 0.509 nM | 1.69 nM | – | – |
| Cc1cc(O)cc(C)c1C[C@H](N)C(=O)N1Cc2ccccc2C[C@H]1C(=O)N[C@@H](Cc1ccccc1)C(=O)N[C@@H](CCCCNC(=O)OCc1ccccc1)C(=O)O (H-[Dmt][Tic]FK(Cbz)-OH) | – | – | > 10000 nM | > 10000 nM | 0.00372 nM | 145 |
